# Assay results reported in ChEMBL document CHEMBL1773017, “The identification of 4,7-disubstituted naphthoic acid derivatives as UDP-competitive antagonists of P2Y14” (Bioorg Med Chem Lett, 2011).
# How the values were obtained:
# [1] = molecular target: T1, P2Y purinoceptor 14 (Mus musculus, UniProt Q9ESG6); assay: Antagonist activity at mouse P2Y14 receptor expressed in HEK293 cells assessed as calcium flux by FLIPR assay; format: functional, cell-based
# T1 sequence (Q9ESG6 whole entry): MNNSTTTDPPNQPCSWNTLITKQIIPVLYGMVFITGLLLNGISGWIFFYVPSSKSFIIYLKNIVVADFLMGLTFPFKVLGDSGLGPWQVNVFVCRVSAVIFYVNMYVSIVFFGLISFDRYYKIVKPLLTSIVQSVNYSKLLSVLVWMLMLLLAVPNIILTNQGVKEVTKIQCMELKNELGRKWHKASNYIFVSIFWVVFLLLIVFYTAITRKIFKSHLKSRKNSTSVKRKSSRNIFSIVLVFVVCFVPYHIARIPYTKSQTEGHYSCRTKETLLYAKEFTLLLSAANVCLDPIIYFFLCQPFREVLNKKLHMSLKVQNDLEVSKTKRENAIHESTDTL
# [2] = Displacement of [3H]-UDP from chimpanzee P2Y14 receptor expressed in HEK293 cells; format: cell-based, Pan troglodytes
# [3] = Antagonist activity at chimpanzee P2Y14 receptor expressed in HEK293 cells assessed as calcium flux by FLIPR assay; format: functional, cell-based; settings: Pan troglodytes
# [4] = Half life in C57BL/6 mouse at 50 mg/kg, po and 2 mg/kg, iv; format: ADME, organism-based; settings: in vivo
# Method in brief: (§1)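 C57BL/6 mice were dosed orally at 50 mg/kg (one analog at 25 mg/kg) in 5% Tween-80. They were also dosed intravenously at 2 mg/kg in 60% PEG-200. Oral bioavailability, half-life and intrinsic clearance come from these dosings.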
# [5] = system: Mus musculus; assay: Intrinsic clearance in C57BL/6 mouse at 2 mg/kg, iv administered in 60% PEG-200; format: ADME, organism-based; parameters: dose 2 mg/kg, route intravenous; settings: in vivo; method in brief: as §1
# [6] = Cmax in C57BL/6 mouse at 50 mg/kg, po administered in 5% Tween-80; format: ADME, organism-based; parameters: dose 50 mg/kg, route oral; settings: in vivo; method in brief: as §1
# [7] = Metabolic stability in C57BL/6 mouse Hepatocyte assessed as parent compound remaining at 20 uM after 2 hrs; format: ADME, cell-based; settings: hepatocytes, read-out: Stability
# Method in brief: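 Hepatocytes were isolated from mouse liver by two-step perfusion with 50 U/mL collagenase. Compound was incubated with the hepatocytes for 2 h, and metabolic stability was read out as the percentage of parent drug remaining.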
# [8] = Oral bioavailability in C57BL/6 mouse at 50 mg/kg, po administered in 5% Tween-80; format: ADME, organism-based; settings: in vivo; method in brief: as §1
# [9] = system: Mus musculus; assay: Drug metabolism in Mrp2 (-/-) mouse assessed as (2S,3S,4S,5R,6S)-6-(7-(4-fluoro-2,6-dimethylbenzyloxy)-4-(thiophen-3-yl)-2-naphthoyloxy)-3,4,5-trihydroxytetrahydro-2H-pyran-2-carboxylic acid recovery in bile at 2 mg/kg, po up to 24 hrs; settings: in vivo
# [10] = Oral bioavailability in C57BL/6 mouse at 25 mg/kg, po administered in 5% Tween-80; format: ADME, organism-based; settings: in vivo; method in brief: as §1
# [11] = Cmax in C57BL/6 mouse at 25 mg/kg, po administered in 5% Tween-80; format: ADME, organism-based; parameters: dose 25 mg/kg, route oral; settings: in vivo; method in brief: as §1
compound,measurement,setting,value
O=C(O)c1cc(-c2ccccc2)c2ccc(OCc3ccccc3)cc2c1,IC50,[1],3500 nM
same,Ki,[2],160 nM
same,IC50,[3],3500 nM
COc1ccc2c(-c3ccccc3)cc(C(=O)O)cc2c1,Ki,[2],4000 nM
O=C(O)c1cc(-c2ccccc2)c2ccc(Oc3ccccc3)cc2c1,IC50,[1],4900 nM
same,Ki,[2],1500 nM
same,IC50,[3],4100 nM
O=C(O)c1ccc(COc2ccc3c(-c4ccccc4)cc(C(=O)O)cc3c2)cc1,IC50,[1],> 13000 nM
same,IC50,[3],> 40000 nM
O=C(O)c1cc(-c2ccccc2)c2ccc(OCc3c(Cl)cccc3Cl)cc2c1,IC50,[1],190 nM
same,Ki,[2],29 nM
same,IC50,[3],91 nM
Cc1cccc(C)c1COc1ccc2c(-c3ccccc3)cc(C(=O)O)cc2c1,IC50,[1],110 nM
same,Ki,[2],42 nM
same,IC50,[3],41 nM
Cc1cccc(C)c1OCc1ccc2c(-c3ccccc3)cc(C(=O)O)cc2c1,IC50,[1],2100 nM
same,Ki,[2],340 nM
same,IC50,[3],1500 nM
Cc1cccc(C)c1COc1ccc2ccc(C(=O)O)cc2c1,IC50,[1],13000 nM
same,IC50,[3],6500 nM
Cc1cccc(C)c1COc1ccc2c(OCc3ccccc3)cc(C(=O)O)cc2c1,IC50,[1],110 nM
same,Ki,[2],21 nM
same,IC50,[3],89 nM
Cc1cccc(C)c1COc1ccc2c(-c3ccsc3)cc(C(=O)O)cc2c1,IC50,[1],26 nM
same,Ki,[2],16 nM
same,IC50,[3],6 nM
Cc1cc(F)cc(C)c1COc1ccc2c(-c3ccsc3)cc(C(=O)O)cc2c1,IC50,[1],14 nM
same,half-life,[4],2.7 h
same,CL,[5],7.1 mL/min/kg
same,Cmax,[6],23 µM
same,"remaining at 2 h, 20 µM",[7],8%
same,bioavailability,[8],12%
same,Ki,[2],14 nM
same,Activity,[9],> 99%
same,IC50,[3],4 nM
O=C(O)c1cc(-c2ccsc2)c2ccc(-c3ccc(OC(F)(F)F)cc3)cc2c1,IC50,[1],54 nM
same,bioavailability,[10],92%
same,half-life,[4],1.1 h
same,CL,[5],18 mL/min/kg
same,Cmax,[11],18 µM
same,"remaining at 2 h, 20 µM",[7],62%
same,Ki,[2],29 nM
same,IC50,[3],14 nM
O=C(O)c1cc2cc(-c3ccc(OC(F)(F)F)cc3)ccc2c(-c2ccsc2)c1F,IC50,[1],380 nM
same,half-life,[4],4.3 h
same,CL,[5],3.3 mL/min/kg
same,Cmax,[6],89 µM
same,"remaining at 2 h, 20 µM",[7],85%
same,bioavailability,[8],129%
same,Ki,[2],110 nM
same,IC50,[3],110 nM
O=C(O)c1cc2cc(-c3ccc(OC(F)(F)F)cc3)ccc2c(-c2ccsc2)c1O,IC50,[1],1300 nM
same,half-life,[4],13 h
same,CL,[5],7.6 mL/min/kg
same,Cmax,[6],34 µM
same,"remaining at 2 h, 20 µM",[7],93%
same,Ki,[2],170 nM
same,IC50,[3],490 nM
O=C(O)c1cc(-c2cscc2C(O)(C(F)(F)F)C(F)(F)F)c2ccc(-c3ccc(OC(F)(F)F)cc3)cc2c1,IC50,[1],350 nM
same,half-life,[4],4.1 h
same,CL,[5],1.9 mL/min/kg
same,Cmax,[6],37 µM
same,"remaining at 2 h, 20 µM",[7],91%
same,bioavailability,[8],45%
same,Ki,[2],54 nM
same,IC50,[3],91 nM
CS(=O)(=O)c1cscc1-c1cc(C(=O)O)cc2cc(-c3ccc(OC(F)(F)F)cc3)ccc12,half-life,[4],3.2 h
same,CL,[5],3.7 mL/min/kg
same,Cmax,[6],16 µM
same,"remaining at 2 h, 20 µM",[7],16%
same,bioavailability,[8],4%
same,Ki,[2],32 nM
same,IC50,[3],86 nM
CS(=O)(=O)c1ccc(-c2cc(C(=O)O)cc3cc(-c4ccc(C(F)(F)F)cc4)ccc23)cc1,IC50,[1],20 nM
same,Ki,[2],7 nM
same,IC50,[3],7 nM
O=C(O)c1cc(-c2ccc(C(O)C(F)(F)F)cc2)c2ccc(-c3ccc(C(F)(F)F)cc3)cc2c1 (stereo not drawn),IC50,[1],13 nM
same,Ki,[2],14 nM
same,IC50,[3],5 nM
O=C(O)c1cc(-c2ccc([C@@H](O)C(F)(F)F)cc2)c2ccc(-c3ccc(C(F)(F)F)cc3)cc2c1,IC50,[1],4 nM
same,Ki,[2],10 nM
same,IC50,[3],1 nM
O=C(O)c1cc(-c2ccc([C@H](O)C(F)(F)F)cc2)c2ccc(-c3ccc(C(F)(F)F)cc3)cc2c1,IC50,[1],51 nM
same,Ki,[2],21 nM
same,IC50,[3],11 nM
O=C(O)c1cc(-c2ccc([C@@H](O)C(F)F)cc2)c2ccc(-c3ccc(C(F)(F)F)cc3)cc2c1,IC50,[1],8 nM
same,half-life,[4],3 h
same,CL,[5],1.6 mL/min/kg
same,Cmax,[6],113 µM
same,"remaining at 2 h, 20 µM",[7],39%
same,bioavailability,[8],67%
same,Ki,[2],4 nM
same,IC50,[3],1 nM
